Source: PubChem BioAssay (Broad Institute)
Cneo AK release: Cryptococcus neoformans lysis via adenylate kinase release | C. neoformans lysis, adenylate kinase release luminescence, 4 h; normalised: neutral wells 0, clomiphene wells 100 | lysis activity, % at 15 µM | hit rate 0.2% among 360,000 | AID 651654;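 active = mean lysis activity across replicates of at least 80%, whatever share of replicates individually reach that level; inactive = mean lysis activity below 80%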
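Assay system: C. neoformans cells. Amount: yeast cell density of 5 × 10^6 cells/mL. Technique: AK luminescence. Buffer or medium: YPD. Times: static 4 h at 37 °C with compound, 1 h detection. Dosing: single-point compound dose. Read-out: lysis from increased AK signal.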
Mot1-301 SUMO: SUMOylation pathway inhibition by Mot1-301 growth rescue | hit rate 1% among 320,000 | growth rescue, % at 18.8 µM | S. cerevisiae Mot1-301 growth rescue, ATP luminescence, 38.5C; percent above DMSO median, 100 means doubled;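 active = every valid replicate shows activation above 250% relative to neutral control wells; inactive = the rest, any valid replicate at or below 250%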
C2C12 statin: suppressors of simvastatin-induced myotoxicity in C2C12 myotubes | rescue of ATP level, % at 7.49 µM | ATP luminescence, 48 h; scaled: DMSO 0, geranylgeraniol control 100 | hit rate 0.78% among 330,000;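 active = mean ATP rescue above about 67%, or every replicate alone reaching that limit, limit read from the data, passing the limit was not always enough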;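 note: myotubes were challenged with 10 µM simvastatin during compound exposure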
Yeast Mot1 SUMO: inhibits SUMO pathway, affecting Mot1-301 yeast growth; S. cerevisiae Mot1-301 galactose growth, ATP luminescence, 24 h; -100 = growth of slx-deleted rescue strain; 2,300 tested, under 10 active; growth activity, percent, % at 42 µM; AID 493004; shares compounds with Mot1-301 SUMO;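 active = Signal drops as the depositor expects, and the fitted half-maximal dose is no more than ten times the top valid tested dose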;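 note: more negative values mean stronger growth rescue toward the control strain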
Large screens that a line does not name were inactive (follow-up assays come after a bar, where shown); ! = a repeat was not active. An excerpt weighted towards active compounds, which were near 1.5% of everything screened.

CC(=O)Nc1nc2ccc(NC(=O)c3ccco3)cc2s1	none
Cc1cc(C(=O)Nc2cccc3c2O[C@@H](CN(C)S(=O)(=O)c2ccccc2)[C@H](C)CN([C@H](C)CO)C3=O)n(C)n1	none (no result: Mot1-301 SUMO)
C[C@@H](O)CC(=O)O	none
C[C@H](CO)N1C[C@H](C)[C@@H](CN(C)S(=O)(=O)c2cn(C)cn2)Oc2ncc(/C=C/c3ccccc3)cc2C1=O	none (no result: Mot1-301 SUMO)
C[C@@H]1CCCCO[C@H](CN(C)C(=O)Nc2ccc(C(F)(F)F)cc2)[C@H](C)CN([C@H](C)CO)C(=O)c2cc(NS(=O)(=O)c3ccc(F)cc3)ccc2O1	none (no result: Mot1-301 SUMO, C2C12 statin)
C[C@@H]1CN([C@H](C)CO)C(=O)c2cc(-c3ccncc3)cnc2O[C@@H]1CN(C)C(=O)NC1CCCC1	none (no result: Mot1-301 SUMO)
COc1ccc(NC(=O)c2ccccc2NC(=O)NC2CCCCC2)cc1	Mot1-301 SUMO 522 | Yeast Mot1 SUMO inactive
O=C(NCc1cccc(F)c1F)C1CCC(=O)N(C2CC2)C1 (configuration not stated)	Mot1-301 SUMO 421 | Yeast Mot1 SUMO inactive
O=C(NCCCN1CCCCC1)C1CCC(=O)N1CCc1ccccc1 (configuration not stated)	none (no result: C2C12 statin)
Cc1csc(=O)n1CC(=O)OCC(=O)Nc1cc([N+](=O)[O-])ccc1Cl	Mot1-301 SUMO 485 | Yeast Mot1 SUMO inactive
CCOC(=O)CSc1cc(C)nc2ccc(OC)cc12	Mot1-301 SUMO 476 (no result: Cneo AK release, C2C12 statin) | Yeast Mot1 SUMO inactive
NC(=O)NC(=O)COC(=O)CCCSc1nc2ccccc2s1	none
CCOc1ccccc1Nc1nnc(SCc2nnc(-c3cc(OC)c(OC)c(OC)c3)o2)s1	Mot1-301 SUMO 608 (no result: C2C12 statin) | Yeast Mot1 SUMO inactive
COC(=O)C1C(c2ccc(OC)c(OC)c2)NC(c2ccc(OC)c(OC)c2)C(C(=O)OC)S1(=O)=O (configuration not stated)	Mot1-301 SUMO 519.6 (no result: Cneo AK release, C2C12 statin) | Yeast Mot1 SUMO inactive
CC1(C)CC(=O)C(C=Nc2ccc3c(c2)OCO3)=C(O)C1	none (no result: Cneo AK release)
COc1ccc2c(c1)C(=O)N1[C@H]3c4cc(Cl)ccc4OC[C@@H]3[C@H](c3ccccc3)[C@]1(C)C(=O)N2	none
C[C@H](CO)N1C[C@H](C)[C@@H](CN(C)Cc2ccc(C(F)(F)F)cc2)OCCCC[C@H](C)Oc2ccc(NC(=O)c3ccccc3)cc2C1=O	none (no result: Mot1-301 SUMO, C2C12 statin)
COc1ccc(N2C(=O)CCC(C(=O)NCc3cccnc3)C2c2ccc(OC)c(OC)c2)cc1 (configuration not stated)	Mot1-301 SUMO 358.6 (no result: C2C12 statin) | Yeast Mot1 SUMO inactive
CC(C)C[C@H]1CN=C(Nc2ccccc2)N1CCC1CCCC1	none
COc1ccc(-n2c(C)cc(C(=O)CN3C(=O)NC4(CCCc5sccc54)C3=O)c2C)cc1 (configuration not stated)	Mot1-301 SUMO active (no result: Cneo AK release, C2C12 statin) | Yeast Mot1 SUMO inactive
Cc1ccc(NS(=O)(=O)c2cc(C(=O)Nc3cccc([N+](=O)[O-])c3)ccc2C)cc1	Mot1-301 SUMO 476.0 (no result: C2C12 statin) | Yeast Mot1 SUMO inactive
O=S(=O)(N[C@@H]1CC[C@H](CCn2cc(C3(O)CCCC3)nn2)O[C@H]1CO)c1ccc(F)cc1	none (no result: Mot1-301 SUMO)
COc1ccc(S(=O)(=O)Nc2ccc3c(c2)C(=O)N([C@@H](C)CO)C[C@@H](C)[C@@H](CN(C)C(=O)c2ccccc2)OCCCC[C@@H](C)O3)cc1	none (no result: Mot1-301 SUMO)
Cc1cccc(N(CC(=O)Nc2ccc(CC#N)cc2)S(C)(=O)=O)c1	none (no result: C2C12 statin)
CC(=O)COC(=O)C1CC(=O)N(c2ccc(C)c(C)c2)C1 (configuration not stated)	none (no result: Cneo AK release, C2C12 statin)
CCOC(=O)C1CC(=O)c2ccccc2C1c1ccccc1 (configuration not stated)	none (no result: Mot1-301 SUMO)
Cc1cc(C(=O)CN2C(=O)NC3(CCCc4sccc43)C2=O)c(C)n1-c1ccccc1 (configuration not stated)	none (no result: C2C12 statin)
CC(C)[C@@H](C)NC(=O)N(C)C[C@H]1OCc2ccccc2-c2ccccc2C(=O)N([C@H](C)CO)C[C@@H]1C	none (no result: Mot1-301 SUMO)
Cc1ccc(NC(=O)Cn2nc(C)c3ccccc3c2=O)cc1	Mot1-301 SUMO 369 (no result: Cneo AK release) | Yeast Mot1 SUMO inactive
COC(=O)C1=C(C)NC(C)=C([N+](=O)[O-])C1c1ccccc1C(F)(F)F (configuration not stated)	Mot1-301 SUMO 496.7! | Yeast Mot1 SUMO inactive
CCNC(=O)C[C@H]1CC[C@@H]2[C@@H](COc3ccc(NC(=O)c4cc(C)on4)cc3C(=O)N2C)O1	none (no result: Mot1-301 SUMO)
O=[N+]([O-])c1ccc(/C=N/Nc2nc(-c3ccccc3)c3cc(Br)ccc3n2)o1	none (no result: C2C12 statin)
Cc1c(OC(C)C(=O)N2C[C@H]3C[C@@H](C2)c2cccc(=O)n2C3)ccc2c3c(c(=O)oc12)CCCC3 (some centres not stated)	Mot1-301 SUMO 683.9 | Yeast Mot1 SUMO inactive
Fc1cccc(NC(=S)N2CCn3cccc3C2c2cccnc2)c1 (configuration not stated)	Mot1-301 SUMO 497 | Yeast Mot1 SUMO inactive
COc1ccc(CCNC(=O)c2cccs2)cc1	none
O=C(C[C@H]1C[C@@H]2c3cc(NC(=O)C4CCC4)ccc3O[C@@H]2[C@H](CO)O1)NCc1cccc(F)c1	none (no result: Mot1-301 SUMO)
COCC(=O)Nc1ccc2c(c1)C(=O)N(C)C[C@H](OC)[C@@H](C)CN(C(=O)c1cnccn1)[C@@H](C)CO2	none (no result: Mot1-301 SUMO)
CNC[C@@H]1OCCCC[C@H](C)Oc2ccc(NC(=O)Nc3c(C)noc3C)cc2C(=O)N([C@H](C)CO)C[C@@H]1C	none (no result: Cneo AK release, Mot1-301 SUMO)
COc1ccc(NC(=O)NCCN2CCc3ccccc3C2)cc1	none (no result: C2C12 statin)
COc1ccc(C(=O)COc2ccc3ccc(=O)oc3c2)cc1	Mot1-301 SUMO 426 | Yeast Mot1 SUMO inactive
C[C@H]1CN([C@@H](C)CO)C(=O)Cc2cc(NS(=O)(=O)c3ccc(Cl)cc3)ccc2O[C@H]1CN(C)Cc1ccc(Cl)c(Cl)c1	none (no result: Mot1-301 SUMO)
CN1CCN(CCCNC(=O)CN2C(=O)COc3ccccc32)CC1	none (no result: Cneo AK release)
O=S(=O)(c1ccc(Cl)cc1)N1CCN(C2CCN(Cc3ccccc3)CC2)CC1	C2C12 statin inconclusive (no result: Mot1-301 SUMO)
CCS(=O)(=O)NCC[C@H]1CC[C@H](NS(=O)(=O)c2cccc(F)c2)[C@@H](CO)O1	none (no result: Mot1-301 SUMO)
C=CSc1sc(Cl)c(N(CC)CC)c1[N+](=O)[O-]	none (no result: Cneo AK release, C2C12 statin)
CCNC(=O)NC(C(=O)OC)C12CC3CC(CC(C3)C1)C2 (configuration not stated)	Mot1-301 SUMO 562 (no result: C2C12 statin) | Yeast Mot1 SUMO inactive
COCCNC(=O)NC(=O)CSc1nc(C)c(C)c(C)n1	Mot1-301 SUMO 494 | Yeast Mot1 SUMO inactive
C[C@H]1CCCCO[C@H](CN(C)S(=O)(=O)c2cn(C)cn2)[C@@H](C)CN([C@@H](C)CO)C(=O)c2cc(NC(=O)CCC(F)(F)F)ccc2O1	none (no result: Mot1-301 SUMO)
Cc1ccc(C(=O)Nc2cccc([N+](=O)[O-])c2)cc1S(=O)(=O)Nc1cccc(C(=O)O)c1	none (no result: Cneo AK release, C2C12 statin)
O=C(c1cccc(F)c1)N1CCc2ccccc2C1	none (no result: C2C12 statin)
Fc1ccc(CSc2nnc(Cc3sc(-c4ccccc4)nc3-c3ccccc3)o2)cc1	none
CCCNC(=O)N(C)C[C@@H]1Oc2ncc(C#CC3(O)CCCC3)cc2C(=O)N([C@H](C)CO)C[C@@H]1C	none (no result: Mot1-301 SUMO)
O=C(COc1ccc(F)cc1Cl)N(Cc1nnc(-c2ccccc2Cl)o1)C1CC1	Mot1-301 SUMO 510 (no result: C2C12 statin) | Yeast Mot1 SUMO inactive
